Active and inactive are the calls of the source. The rule behind the calls is not given here.
Each compound was assayed against T1, Indoleamine 2,3-dioxygenase 1 (Homo sapiens, UniProt P14902) (assay: Inhibition of recombinant human IDO1 assessed as reduction in kynurenine production using L-tryptophan as substrate after 60 mins by microplate reader method). Conditions: not given.
Target sequence in this assay (P14902 whole entry): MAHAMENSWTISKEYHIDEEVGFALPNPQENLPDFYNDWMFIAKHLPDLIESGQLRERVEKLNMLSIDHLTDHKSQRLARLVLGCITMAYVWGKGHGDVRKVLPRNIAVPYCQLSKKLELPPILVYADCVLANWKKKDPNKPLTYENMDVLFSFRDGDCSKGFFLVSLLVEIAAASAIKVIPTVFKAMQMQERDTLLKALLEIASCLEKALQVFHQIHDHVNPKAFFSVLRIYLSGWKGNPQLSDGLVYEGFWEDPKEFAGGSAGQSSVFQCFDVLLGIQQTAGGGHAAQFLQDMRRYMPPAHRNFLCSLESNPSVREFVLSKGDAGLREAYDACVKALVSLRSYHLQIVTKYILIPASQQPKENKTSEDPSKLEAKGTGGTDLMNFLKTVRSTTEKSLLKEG

Going from `NOCc1ccccc1F` to `NOCc1ccccc1O`, the IC50 rises from 1400 nM to 19000 nM (14-fold). The first is the more potent here.

`NOCc1ccc(Cl)cc1` and `NOCc1ccc(F)cc1` are within 1.5-fold of each other in IC50: 1300 nM for the first, 980 nM for the second.

Compared with `CC(C)c1ccc(CON)cc1`, `NOCc1ccc(Br)cc1` is 9.4-fold lower in IC50: 15000 nM for the first, 1600 nM for the second. The second is the more potent here.

Going from `NOCc1ccccc1` to `NOCCCc1ccccc1`, the IC50 rises from 810 nM to 82000 nM (100-fold). The first is the more potent here.

First: NOCc1cc(C(F)(F)F)cc(C(F)(F)F)c1
Second: NOCc1cccc(C(F)(F)F)c1
The IC50 of the first is 11-fold higher: 4600 nM for the first, 410 nM for the second. The second is the more potent here.

`NOCc1ccc(I)cc1Cl` and `NOCc1ccc(Cl)cc1Cl` are within 1.5-fold of each other in IC50: 730 nM for the first, 630 nM for the second.

Compared with `NOCc1cccc(Br)c1`, `NOCc1cccc(F)c1` is 3.1-fold higher in IC50: 320 nM for the first, 1000 nM for the second. The first is the more potent here.

`Cl.NOCc1cccc(Cl)c1` and `NOCc1cccc(I)c1` are within 1.5-fold of each other in IC50: 300 nM for the first, 340 nM for the second.

Compared with `NOCc1cc(C(F)(F)F)ccc1F`, `NOCc1ccc(C(F)(F)F)cc1F` is 1.9-fold higher in IC50: 570 nM for the first, 1100 nM for the second.

Compared with `NOCc1ccc(F)cc1F`, `NOCc1ccc(F)cc1C(F)(F)F` is 1.7-fold higher in IC50: 1400 nM for the first, 2400 nM for the second. The first is the more potent here.

Going from `NOCc1ccc([N+](=O)[O-])cc1` to `NOCc1ccc(O)cc1`, the IC50 rises from 2700 nM to 61000 nM (23-fold). The first is the more potent here.

Compared with `NNCc1ccccc1` [BENZYLHYDRAZINE], `ONCc1ccccc1` is 12-fold lower in IC50: 71000 nM for the first, 6000 nM for the second. The second is the more potent here.

First: NOC1CCc2ccccc21 (stereo unspecified)
Second: NOC1CCCc2ccccc21 (stereo unspecified)
The IC50 of the first is 2.6-fold higher: 26000 nM for the first, 10000 nM for the second. The second is the more potent here.

Going from `NOCc1cc(Cl)cc(Cl)c1` to `NOCc1ccc(Cl)c(Cl)c1`, the IC50 rises from 900 nM to 2100 nM (2.3-fold).

Compared with `NOCc1ccc(Cl)c(C(F)(F)F)c1`, `NOCc1ccc(C(F)(F)F)cc1` is 18-fold higher in IC50: 490 nM for the first, 8900 nM for the second. The first is the more potent here.

`NOCc1cccc(Cl)c1Cl` and `NOCc1ccccc1Cl` are within 1.5-fold of each other in IC50: 450 nM for the first, 630 nM for the second.

`NOCc1cc(F)cc(F)c1` and `NOCc1cc(Br)cc(Br)c1` are within 1.5-fold of each other in IC50: 3400 nM for the first, 4200 nM for the second.

Going from `COc1ccc(CON)cc1` to `COc1cccc(CON)c1`, the IC50 falls from 24000 nM to 9500 nM (2.5-fold). The second is the more potent here.

Going from `COc1cccc(CON)c1O` to `COc1ccccc1CON`, the IC50 falls from 55000 nM to 5400 nM (10-fold).

First: NOCc1ccc(-c2ccccc2)cc1
Second: Cl.NOCc1ccc(I)cc1
The IC50 of the first is 55-fold higher: 12000 nM for the first, 220 nM for the second. The second is the more potent here.

Going from `NOCc1ccccc1C(F)(F)F` to `NOCc1ccccc1I`, the IC50 falls from 2500 nM to 570 nM (4.4-fold). The second is the more potent here.

First: NNc1ccccc1 [PHENYLHYDRAZINE]
Second: ONc1ccccc1
The IC50 of the first is 40-fold lower: 230 nM for the first, 9200 nM for the second.

First: Cc1cccc(CON)c1
Second: NOCc1ccccc1Br
The IC50 of the first is 1.7-fold higher: 2700 nM for the first, 1600 nM for the second.

Compared with `O=C(NO)c1ccccc1` [BENZOHYDROXAMATE], `NOC/C=C/c1ccccc1` is 2.3-fold lower in IC50: 16000 nM for the first, 7100 nM for the second.

First: NOC(c1ccccc1)C1CC1 (stereo unspecified)
Second: NOC1Cc2ccccc2C1
The IC50 of the first is 1.9-fold lower: 5200 nM for the first, 10000 nM for the second.

With `COc1ccc(OC)c(CON)c1` the IC50 was 1700 nM.

These compounds were tested against T2, Catalase (Homo sapiens, UniProt P04040) (assay: Inhibition of catalase (unknown origin) using hydrogen peroxide as substrate). Conditions: not given.
T2 sequence (P04040 whole entry): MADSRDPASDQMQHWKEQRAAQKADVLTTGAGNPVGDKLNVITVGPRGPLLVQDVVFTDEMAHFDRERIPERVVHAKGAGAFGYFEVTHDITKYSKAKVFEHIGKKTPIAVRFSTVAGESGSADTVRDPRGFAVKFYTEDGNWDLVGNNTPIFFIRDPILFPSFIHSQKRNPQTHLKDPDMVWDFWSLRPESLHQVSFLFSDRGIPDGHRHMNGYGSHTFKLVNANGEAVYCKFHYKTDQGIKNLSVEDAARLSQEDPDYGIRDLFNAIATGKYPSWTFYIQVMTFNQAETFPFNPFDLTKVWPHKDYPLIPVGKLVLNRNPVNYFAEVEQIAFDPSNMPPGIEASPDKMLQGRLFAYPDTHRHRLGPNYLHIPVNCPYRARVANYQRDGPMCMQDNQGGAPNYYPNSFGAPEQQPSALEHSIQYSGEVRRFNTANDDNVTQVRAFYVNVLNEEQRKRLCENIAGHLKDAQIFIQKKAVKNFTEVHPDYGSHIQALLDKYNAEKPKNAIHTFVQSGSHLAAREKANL

`Cl.NOCc1cccc(Cl)c1` and `Cl.NOCc1ccc(I)cc1` cannot be ordered by IC50: greater than 100000 nM for the first, greater than 100000 nM for the second.

These compounds were tested against Cytochrome P450 3A4 (Homo sapiens, UniProt P08684) (assay: Inhibition of CYP3A4 (unknown origin)). Conditions: not given.
Sequence of Cytochrome P450 3A4 (P08684 whole entry): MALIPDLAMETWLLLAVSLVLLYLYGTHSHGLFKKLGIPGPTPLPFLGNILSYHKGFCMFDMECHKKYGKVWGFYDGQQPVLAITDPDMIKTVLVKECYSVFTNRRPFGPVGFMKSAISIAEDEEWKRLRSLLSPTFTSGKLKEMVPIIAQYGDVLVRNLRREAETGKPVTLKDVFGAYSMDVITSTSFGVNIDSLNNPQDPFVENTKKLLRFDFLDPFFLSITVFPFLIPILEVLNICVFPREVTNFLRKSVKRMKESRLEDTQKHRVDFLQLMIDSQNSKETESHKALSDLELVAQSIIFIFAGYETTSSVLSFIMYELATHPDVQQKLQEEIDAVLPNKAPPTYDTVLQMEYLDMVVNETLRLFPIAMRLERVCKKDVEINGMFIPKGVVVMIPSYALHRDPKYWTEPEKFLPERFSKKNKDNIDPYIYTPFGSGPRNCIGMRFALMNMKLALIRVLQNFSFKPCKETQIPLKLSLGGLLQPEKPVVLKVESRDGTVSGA
Assay type: ADME

Going from `Cl.NOCc1cccc(Cl)c1` to `Cl.NOCc1ccc(I)cc1`, the IC50 falls from 15000 nM to 7200 nM (2.1-fold). The second is the more potent here.

What follows are compounds tested against T1, Indoleamine 2,3-dioxygenase 1 (assay: Inhibition of IFN gamma induced human IDO1 in HeLa cells assessed as reduction in kynurenine production treated with 3-fold serial dilution beginning at 100 uM after 24 hrs by microtiter plate reader). Conditions: not given.
Assay type: cell-based
How it was run: (§1)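 HeLa cells seeded 10,000/well in DMEM + 10% FBS + 1% pen-strep; IDO1 induced with IFNγ (100 ng/mL final) for 24 h. Media discarded, wells rinsed, compound serial dilutions added in DMEM + 10% FBS with Trp adjusted to 100 μM. 24 h at 37 °C. TCA stop and fixation 1 h at 4 °C. Supernatant heated at 65 °C for 15 min, mixed with Ehrlich's reagent, read at 490 nm.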
Target sequence in this assay (P14902 whole entry): as the sequence (P14902 whole entry) above

For `Cl.NOCc1cccc(Cl)c1`, the IC50 was 134 nM.

These compounds were tested against T1, Indoleamine 2,3-dioxygenase 1 (assay: Inhibition of IFN gamma induced human IDO1 in HeLa cells assessed as reduction in kynurenine production treated with 5-fold serial dilution beginning at 400 uM after 24 hrs by microtiter plate reader). Conditions: not given.
Assay type: cell-based
How it was run: as §1
Target sequence in this assay (P14902 whole entry): as above

`Cl.NOCc1cccc(Cl)c1` and `Cl.NOCc1ccc(I)cc1` are within 1.5-fold of each other in IC50: 114 nM for the first, 82 nM for the second.

What follows are compounds tested against T1, Indoleamine 2,3-dioxygenase 1 (assay: Inhibition of doxycycline-induced human IDO1 expressed in Trex cells assessed as reduction in kynurenine production treated with 5-fold serial dilution beginning at 400 uM after 24 hrs by microtiter plate reader). Conditions: not given.
Assay type: cell-based
How it was run: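 T-Rex cells carrying tet-regulated human IDO1 cDNA seeded 10,000/well in DMEM + 10% FBS + 1% pen-strep; IDO1 induced with media containing 20 ng/mL doxycycline for 24 h. Media replaced by compound serial dilutions in DMEM + 10% FBS, Trp 100 μM. 24 h at 37 °C. TCA fixation, supernatant heated at 65 °C, Ehrlich's reagent, A490. Single run.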
Target sequence in this assay (P14902 whole entry): as above

Compared with `Cl.NOCc1cccc(Cl)c1`, `Cl.NOCc1ccc(I)cc1` is 2.3-fold higher in IC50: 77 nM for the first, 180 nM for the second. The first is the more potent here.

Each compound was assayed on HeLa (assay: Cytotoxicity against human HeLa cells assessed as cell viability upto 100 uM by sulforhodamine B assay). Conditions: not given.
Assay type: cell-based
How it was run: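 HeLa cells seeded at 10,000/well in DMEM + 10% FBS, IDO1 induced 24 h with IFNγ (100 ng/mL final), then compound serial dilutions in medium with 100 μM Trp for 24 h at 37 °C. Cells fixed with TCA 1 h at 4 °C, stained with 0.4% SRB 15 min, dye solubilized in 10 mM Tris; absorbance at 570 nm.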

In the case of `Cl.NOCc1cccc(Cl)c1`, the Activity is reported as “Non-toxic”.
`Cl.NOCc1ccc(I)cc1` was tested, and the Activity was “Non-toxic”.

What follows are compounds tested against T1, Indoleamine 2,3-dioxygenase 1 (assay: Inhibition of recombinant human IDO1 assessed as reduction in kynurenine production using L-tryptophan as substrate after 60 mins by Michaelis-Menton plot analysis). Conditions: not given.
How it was run: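 Purified recombinant human IDO1 (~27 nM) in 50 mM potassium phosphate pH 6.5 with 40 mM ascorbate, 400 μg/ml catalase and 20 μM methylene blue. For IC50, L-Trp at 100 μM (Km 80 μM). For Ki, inhibitor dilutions matrixed with L-Trp dilutions. 60 min at 37 °C, TCA stop, 65 °C for 15 min, Ehrlich's reagent, A490.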
Target sequence in this assay (P14902 whole entry): as above

`Cl.NOCc1cccc(Cl)c1` and `Cl.NOCc1ccc(I)cc1` are within 1.5-fold of each other in Ki: 154 nM for the first, 164 nM for the second.

What follows are compounds tested against T1, Indoleamine 2,3-dioxygenase 1. Conditions: 110 to 990 nM.
Target sequence in this assay (P14902 whole entry, looked up): as the sequence (P14902 whole entry) above

`Cl.NOCc1cccc(Cl)c1` was tested, and the inhibition was “Active”.
For `Cl.NOCc1ccc(I)cc1`, the inhibition was “Active”.

— ChEMBL document CHEMBL3763056, “O-alkylhydroxylamines as rationally-designed mechanism-based inhibitors of indoleamine 2,3-dioxygenase-1” (Eur J Med Chem, 2016)
